Results on two compounds are retold here after ChEMBL document CHEMBL1121836, “Effect of structural change on acute toxicity and antiinflammatory activity in a series of imidazothiazoles and thiazolobenzimidazoles” (J Med Chem, 1981).

Values joined by “and” are separate entries in the source; they are usually repeats but may differ in a detail not shown here. Equal entries are not always repeated.

In data set [1] the test system is Rattus norvegicus. The experiment in a line: Compound was evaluated in the developed adjuvant arthritis assay at a dose of 3 mg/kg for the percent reduction of carrageenan induced edema (LHF) on 22nd day. Type of data set: functional. A digest of the protocol: (§1)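 Rats received 0.1 mL heat-killed Mycobacterium tuberculosis suspension (3.5 mg/mL) into the left hind footpad on day 1. On day 20, animals with developed arthritis (all four paws swollen, tail and ears involved) were used. Oral gavage in 0.25% methylcellulose (0.005 mL/g) on days 20 and 22. Hind paw volumes were recorded daily on days 20–23. Mean group volume is expressed as percent change from day 20.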
Background: The carrageenan paw model is a standard test of acute inflammation.

The species named for data set [2] is Mus musculus. The experiment in a line: (§2) Compound was evaluated for the toxicity in mice. It is filed as organism-based. To be noted: in vivo.
Data set [3] concerns Rattus norvegicus. The experiment in a line: Compound was evaluated in the developed adjuvant arthritis assay at a dose of 10 mg/kg for the percent reduction of carrageenan induced edema (LHF) on 22nd day. It is filed as functional. The method, boiled down:
as §1

Data set [4] concerns Rattus norvegicus. The experiment in a line: Compound was evaluated in the developed adjuvant arthritis assay at a dose of 30 mg/kg for the percent reduction of carrageenan induced edema (LHF) on 22nd day. Type of data set: functional. A digest of the protocol: as §1
Data set [5] deals with Mus musculus. The experiment in a line: Compound was evaluated for the percent reduction of carrageenan induced edema in mice at dose of 50 mg/kg. Type of data set: functional.
Data set [6] has as its system Rattus norvegicus. The experiment in a line: Compound was evaluated in the developed adjuvant arthritis assay at a dose of 3 mg/kg for the percent reduction of carrageenan induced edema (LHF) on 23rd day. Type of data set: functional. A digest of the protocol:
as §1

The test system of data set [7] is Rattus norvegicus. The experiment in a line: Compound was evaluated in the developed adjuvant arthritis assay at a dose of 10 mg/kg for the percent reduction of carrageenan induced edema (LHF) on 21st day. Type of data set: functional. The method, boiled down: as §1
Data set [8] concerns Rattus norvegicus. The experiment in a line: Compound was evaluated in the developed adjuvant arthritis assay at a dose of 10 mg/kg for the percent reduction of carrageenan induced edema (LHF) on 23rd day. Type of data set: functional. The method, boiled down:
as §1

In data set [9] the test system is Rattus norvegicus. The experiment in a line: Compound was evaluated in the developed adjuvant arthritis assay at a dose of 30 mg/kg for the percent reduction of carrageenan induced edema (LHF) on 21st day. Type of data set: functional. A digest of the protocol:
as §1

Data set [10] relates to Mus musculus. The experiment in a line: Compound was evaluated for the percent reduction of carrageenan induced edema in mice at dose of 25 mg/kg. Type of data set: functional.
Data set [11] relates to Rattus norvegicus. The experiment in a line: Compound was evaluated in the developed adjuvant arthritis assay at a dose of 30 mg/kg for the percent reduction of carrageenan induced edema (LHF) on 23rd day. Type of data set: functional. The method, boiled down: as §1
Data set [12] relates to Rattus norvegicus. The experiment in a line: Compound was evaluated in the developed adjuvant arthritis assay at a dose of 3 mg/kg for the percent reduction of carrageenan induced edema (LHF) on 21st day. It is filed as functional. A digest of the protocol:
as §1

Data set [13] concerns Rattus norvegicus. The experiment in a line: Compound was evaluated in the developed adjuvant arthritis assay at a dose of 1 mg/kg for the percent reduction of carrageenan induced edema (LHF) on 23rd day. It is filed as functional. A digest of the protocol:
as §1

Data set [14] relates to Mus musculus. The experiment in a line: Percent analgesia in phenylquinone writhing assay at 0.3 mg/kg. It is filed as functional. The method, boiled down:
(§3)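 Groups of 10 male mice were dosed orally with compound dissolved or suspended in 0.25% methylcellulose (0.25 mL per mouse). After the designated interval they were challenged ip with 0.25 mL of 0.02% phenylquinone in aqueous ethanol (95:5). Read-out is the percentage of mice protected from writhing.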
For orientation: In writhing tests, fewer writhes than in controls are read as antinociception.

The subject of data set [15] is Rattus norvegicus. The experiment in a line: Compound was evaluated in the developed adjuvant arthritis assay at a dose of 1 mg/kg for the percent reduction of carrageenan induced edema (LHF) on 21nd day. It is filed as functional. The method, boiled down: as §1
A short description of data set [16]: as §2. To be noted: mouse, in vivo. Type of data set: organism-based.
In data set [17] the test system is Mus musculus. The experiment in a line: Percent analgesia in phenylquinone writhing assay at 1 mg/kg. Type of data set: functional. The method, boiled down: as §3
In data set [18] the test system is Mus musculus. The experiment in a line: Percent analgesia in phenylquinone writhing assay at 3 mg/kg. It is filed as functional. The method, boiled down: as §3
Data set [19] is filed under the species Mus musculus. The experiment in a line: Dose giving one-half of average maximal [40%] response in phenylquinone writhing assay. Type of data set: functional.
The species entered for data set [20] is Rattus norvegicus. The experiment in a line: Ulcerogenic dose that produced gastric lesions, ulcers and/or hemorrhage in 50% of the animals tested. It is filed as functional, Stomach. The method, boiled down:
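Ten male Sprague–Dawley rats (ca. 160 g) were fasted 24 h with water available, then dosed po with compound or vehicle. At 4 h they were killed with CO2, and stomachs were opened along the greater curvature. A nonbiased observer scored ulcers, pitting or hemorrhagic spots. UD50 (lesions in 50% of animals) was determined by Litchfield–Wilcoxon.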

The species named for data set [21] is Mus musculus. The experiment in a line: Neurotoxic dose that causes minimal recognizable neurotoxicity in 50% of animals tested. It is filed as functional. A digest of the protocol:
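Mice dosed orally or intraperitoneally; neurotoxicity scored on five end points, including a positional sense test in which a hind leg lowered over a table edge should be quickly lifted back to a normal position. NTD50 is the dose giving minimal recognizable neurotoxicity in 50% of animals tested.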

For data set [22], the system named is Mus musculus. The experiment in a line: Compound was evaluated for the percent reduction of carrageenan induced edema in mice at dose of 3.0 mg/kg. Type of data set: functional.
For data set [23], the system named is Mus musculus. The experiment in a line: Compound was evaluated for the percent reduction of carrageenan induced edema in mice at dose of 1.0 mg/kg. It is filed as functional.
Data set [24] is filed under the species Mus musculus. The experiment in a line: Dose giving one-half of average maximal [40%] response in carrageenan assay. Type of data set: functional.
Data set [25] concerns Rattus norvegicus. The experiment in a line: Compound was evaluated in the developed adjuvant arthritis assay at a dose of 1 mg/kg for the percent reduction of carrageenan induced edema (LHF) on 22nd day. Type of data set: functional. The method, boiled down:
as §1

For data set [26], the system named is Rattus norvegicus. The experiment in a line: Compound was evaluated in the developed adjuvant arthritis assay at a dose of 0.3 mg/kg for the percent reduction of carrageenan induced edema (LHF) on 23rd day. Type of data set: functional. A digest of the protocol:
as §1

In data set [27] the test system is Mus musculus. The experiment in a line: Compound was evaluated for the percent reduction of carrageenan induced edema in mice at dose of 0.3 mg/kg. Type of data set: functional.
The test system of data set [28] is Rattus norvegicus. The experiment in a line: Compound was evaluated in the developed adjuvant arthritis assay at a dose of 0.3 mg/kg for the percent reduction of carrageenan induced edema (LHF) on 22nd day. Type of data set: functional. The method, boiled down:
as §1

Data set [29] is described as follows: Lethal dose evaluated in NPP assay. Type of data set: toxicity, organism-based. Conditions: mouse, in vivo.

In general, LD50 refers to the dose expected to kill half of the subjects tested. In general, ED50 refers to the midpoint of the dose-response relation.

Regarding `CC1=CSC2=NC3CCCCC3N12` (trans isomer), the Reduction in the data set on Rattus norvegicus [1] came to 2%; in the data set with Rattus norvegicus [3], 18%; with Rattus norvegicus [4] it was 19%; in the data set with Mus musculus [5] it was 100%; in the data set with Rattus norvegicus [6] it was 2%; in the data set with Rattus norvegicus [7] it was 10%. Further, the Reduction in the data set on Rattus norvegicus [8] came out at 19%; with Rattus norvegicus [9], 10%; in the data set with Mus musculus [10] it was 76%; in the data set with Rattus norvegicus [11], 18%; in the data set with Rattus norvegicus [12], 0%. This compound came in with a median lethal dose (LD50) in the data set filed under Mus musculus [2] of 20 mg/kg.
As to `COc1ccc2c(c1)c(CC(=O)O)c(C)n2C(=O)c1ccc(Cl)cc1` [INDOMETHACIN], the Reduction was 29% with Rattus norvegicus [13]; 25% with Rattus norvegicus [1]; 21% in the data set with Rattus norvegicus [15]; 35% in the data set with Rattus norvegicus [6]; 39% in the data set on Mus musculus [22]; 22% in the data set with Mus musculus [23]. Moreover, the Reduction in the data set on Rattus norvegicus [25] is 29%; in the data set on Rattus norvegicus [26], 13% and 19%; in the data set with Mus musculus [27], 11%; with Rattus norvegicus [28], 21%; in the data set on Rattus norvegicus [12] it was 17%. Besides, the Analgesia in the data set with Mus musculus [14] is listed as 20%; in the data set with Mus musculus [17], 60%; in the data set on Mus musculus [18], 70%. For the same compound, the median lethal dose (LD50) in [16] and in [29] was 160 mg/kg in each case. The ED50 in the data set listed under Mus musculus [19] and in the data set listed under Mus musculus [24] was 1 mg/kg each time. Besides, the UD50 in the data set filed under Rattus norvegicus [20] is 6 mg/kg. Further, the NTD50 in the data set listed under Mus musculus [21] came to 110 mg/kg.
